This passage reports IC50 results from PubChem BioAssay AID624397 (The Scripps Research Institute Molecular Screening Center, 2012).

The test relates to MCF7 proliferation, sulforhodamine B absorbance, 7-10 days. In words: MCF7 cell proliferation inhibition, late-stage follow-up, counter-screen for AHR activator project, absorbance, set 2 (AID 624397). In outline:
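System: MCF7 cells | Quantity: 2,000 cells/well | Timing: Dosing from 24 h after plating, renewed every 48 h, 37 °C | Detection: SRB absorbance at 490 nm, 650 nm background removed | Measure: % of DMSO proliferation and Hill-fit IC50 | Control set: DMSO-treated cells as reference | Replication: at least triplicate wells per concentration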
In general terms: The purpose of a counterscreen is to sort out artefacts and off-target activity.
As for `Cc1ccc(-c2cc(-c3ccc(F)cc3)n[nH]2)c(O)c1`, the IC50 is 3 µM.

In the case of `Cc1ccc(-c2cc(-c3cccc(F)c3)n[nH]2)c(O)c1`, the IC50 is 3 µM.

In the case of `Cc1ccc(-c2cc(-c3ccc(Cl)cc3)n[nH]2)c(O)c1`, the IC50 was 3 µM.

In general, IC50 refers to the point on the concentration scale where inhibition reaches its midpoint.
